{
  "source": "ChEMBL document CHEMBL1149650",
  "about": "“4-Amino-6-piperazin-1-yl-pyrimidine-5-carbaldehyde oximes as potent FLT-3 inhibitors” (Bioorg Med Chem Lett, 2007)",
  "key": {"[1]": {"system": "MV4-11", "test": "Antiproliferative activity against human MV411 cells"}, "[2]": {"system": "BaF3", "test": "Antiproliferative activity against […] BaF3 cells at 10 uM", "assay_type": "functional"}, "[3]": {"test": "Inhibition of c-fms", "design": "species or system Homo sapiens"}, "[4]": {"target": "ALK tyrosine kinase receptor (Homo sapiens) (UniProt Q9UM73)", "sequence (Q9UM73 19-1620 limits assumed)": "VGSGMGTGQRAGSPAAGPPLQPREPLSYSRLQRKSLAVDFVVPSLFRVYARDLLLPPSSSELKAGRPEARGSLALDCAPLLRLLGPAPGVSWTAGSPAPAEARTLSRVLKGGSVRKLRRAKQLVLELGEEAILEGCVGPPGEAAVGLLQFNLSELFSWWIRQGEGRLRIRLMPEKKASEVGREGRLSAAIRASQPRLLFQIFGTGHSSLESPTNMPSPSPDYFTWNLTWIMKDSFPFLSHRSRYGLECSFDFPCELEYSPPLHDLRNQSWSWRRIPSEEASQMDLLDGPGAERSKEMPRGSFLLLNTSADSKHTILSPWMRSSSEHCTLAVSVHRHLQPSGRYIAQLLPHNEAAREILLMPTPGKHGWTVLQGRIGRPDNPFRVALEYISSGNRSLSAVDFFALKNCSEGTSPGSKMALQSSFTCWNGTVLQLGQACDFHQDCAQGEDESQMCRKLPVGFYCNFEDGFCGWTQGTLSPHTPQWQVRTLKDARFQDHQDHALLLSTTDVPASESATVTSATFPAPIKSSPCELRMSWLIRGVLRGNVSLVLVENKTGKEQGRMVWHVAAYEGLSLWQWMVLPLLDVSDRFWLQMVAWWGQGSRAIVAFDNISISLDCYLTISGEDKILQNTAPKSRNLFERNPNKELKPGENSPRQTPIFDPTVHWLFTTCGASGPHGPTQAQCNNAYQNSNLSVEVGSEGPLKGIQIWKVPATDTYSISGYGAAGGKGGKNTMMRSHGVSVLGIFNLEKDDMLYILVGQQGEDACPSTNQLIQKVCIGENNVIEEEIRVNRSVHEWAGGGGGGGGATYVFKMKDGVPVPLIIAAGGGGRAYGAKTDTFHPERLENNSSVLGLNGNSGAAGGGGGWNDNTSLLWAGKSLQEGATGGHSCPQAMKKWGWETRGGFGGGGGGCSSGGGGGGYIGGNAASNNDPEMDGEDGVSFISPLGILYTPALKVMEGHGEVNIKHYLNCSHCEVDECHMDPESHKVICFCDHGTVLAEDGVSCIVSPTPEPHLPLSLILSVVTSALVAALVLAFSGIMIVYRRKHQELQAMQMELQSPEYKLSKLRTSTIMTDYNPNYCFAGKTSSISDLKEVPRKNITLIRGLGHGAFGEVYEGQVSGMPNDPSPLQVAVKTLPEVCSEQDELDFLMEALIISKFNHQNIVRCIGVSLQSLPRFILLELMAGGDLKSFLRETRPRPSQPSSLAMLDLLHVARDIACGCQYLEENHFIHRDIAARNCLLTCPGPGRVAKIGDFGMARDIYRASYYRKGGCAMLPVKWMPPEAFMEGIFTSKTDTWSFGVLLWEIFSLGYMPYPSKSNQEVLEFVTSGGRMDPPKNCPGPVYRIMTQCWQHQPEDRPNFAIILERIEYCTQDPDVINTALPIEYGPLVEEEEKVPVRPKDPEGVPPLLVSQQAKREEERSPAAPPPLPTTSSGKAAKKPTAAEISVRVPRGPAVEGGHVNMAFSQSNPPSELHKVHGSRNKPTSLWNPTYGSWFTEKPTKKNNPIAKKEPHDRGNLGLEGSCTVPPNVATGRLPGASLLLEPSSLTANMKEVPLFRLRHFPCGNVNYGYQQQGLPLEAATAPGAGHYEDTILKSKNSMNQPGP", "test": "Inhibition of ALK at 3 uM", "in_short": "(§1)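 Run in an external kinase selectivity panel at 3 µM compound with 100 µM ATP. Reported as percent inhibition.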"}, "[5]": {"target": "Mast/stem cell growth factor receptor Kit (Homo sapiens, UniProt P10721)", "sequence (P10721 whole entry)": "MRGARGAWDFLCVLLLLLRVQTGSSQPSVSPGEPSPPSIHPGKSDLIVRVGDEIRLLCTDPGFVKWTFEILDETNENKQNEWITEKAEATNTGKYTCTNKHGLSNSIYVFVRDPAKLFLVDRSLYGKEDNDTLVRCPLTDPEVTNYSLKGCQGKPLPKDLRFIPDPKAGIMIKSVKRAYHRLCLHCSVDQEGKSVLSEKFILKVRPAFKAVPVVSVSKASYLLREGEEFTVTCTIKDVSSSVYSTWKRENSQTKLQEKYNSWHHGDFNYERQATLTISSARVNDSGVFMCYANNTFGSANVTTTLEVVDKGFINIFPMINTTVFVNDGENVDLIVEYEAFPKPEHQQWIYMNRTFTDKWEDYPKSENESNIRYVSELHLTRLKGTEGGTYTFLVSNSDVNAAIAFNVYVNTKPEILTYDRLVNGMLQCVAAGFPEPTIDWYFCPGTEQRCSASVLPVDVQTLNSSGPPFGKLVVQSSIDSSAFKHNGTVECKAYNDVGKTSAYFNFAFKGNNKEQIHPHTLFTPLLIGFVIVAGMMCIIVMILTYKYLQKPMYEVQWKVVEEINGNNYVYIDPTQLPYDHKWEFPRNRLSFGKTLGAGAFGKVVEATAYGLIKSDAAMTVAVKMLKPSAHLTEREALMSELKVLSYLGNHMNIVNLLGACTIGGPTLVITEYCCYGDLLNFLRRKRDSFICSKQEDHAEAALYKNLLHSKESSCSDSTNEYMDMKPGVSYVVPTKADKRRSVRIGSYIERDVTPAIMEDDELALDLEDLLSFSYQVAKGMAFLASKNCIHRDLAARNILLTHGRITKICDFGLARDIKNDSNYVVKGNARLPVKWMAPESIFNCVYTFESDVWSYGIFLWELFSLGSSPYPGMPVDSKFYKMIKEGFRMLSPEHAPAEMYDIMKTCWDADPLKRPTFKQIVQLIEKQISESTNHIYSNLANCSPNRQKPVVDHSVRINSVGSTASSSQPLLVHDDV", "test": "Inhibition of c-kit"}, "[6]": {"target": "Tyrosine-protein kinase Fes/Fps (Homo sapiens) (UniProt P07332)", "sequence (P07332 whole entry)": "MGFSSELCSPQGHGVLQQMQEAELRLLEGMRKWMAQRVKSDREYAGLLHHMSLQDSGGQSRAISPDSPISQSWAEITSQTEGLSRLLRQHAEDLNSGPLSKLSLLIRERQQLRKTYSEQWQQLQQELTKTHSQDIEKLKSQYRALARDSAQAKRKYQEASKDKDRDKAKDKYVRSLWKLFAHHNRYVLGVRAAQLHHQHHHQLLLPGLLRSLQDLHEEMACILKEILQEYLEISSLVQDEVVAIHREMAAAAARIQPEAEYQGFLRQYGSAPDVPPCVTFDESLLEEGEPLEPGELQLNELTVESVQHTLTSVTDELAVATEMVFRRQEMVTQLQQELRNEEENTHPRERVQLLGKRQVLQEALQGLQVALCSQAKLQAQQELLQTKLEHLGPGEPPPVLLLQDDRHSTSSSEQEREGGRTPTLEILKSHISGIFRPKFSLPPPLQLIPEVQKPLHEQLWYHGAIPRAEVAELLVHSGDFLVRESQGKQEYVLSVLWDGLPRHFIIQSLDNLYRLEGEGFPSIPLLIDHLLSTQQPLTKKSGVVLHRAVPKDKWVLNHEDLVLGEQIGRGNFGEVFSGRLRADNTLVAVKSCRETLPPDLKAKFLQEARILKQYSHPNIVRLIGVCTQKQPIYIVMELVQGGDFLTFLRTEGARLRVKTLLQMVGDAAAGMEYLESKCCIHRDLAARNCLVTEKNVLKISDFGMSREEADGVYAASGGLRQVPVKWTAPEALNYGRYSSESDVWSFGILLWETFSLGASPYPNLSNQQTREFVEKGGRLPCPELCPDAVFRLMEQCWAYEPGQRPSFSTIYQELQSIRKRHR", "test": "Inhibition of FES at 3 uM", "in_short": "as §1"}, "[7]": {"target": "Platelet-derived growth factor receptor beta (Homo sapiens, UniProt P09619)", "sequence (P09619 whole entry)": "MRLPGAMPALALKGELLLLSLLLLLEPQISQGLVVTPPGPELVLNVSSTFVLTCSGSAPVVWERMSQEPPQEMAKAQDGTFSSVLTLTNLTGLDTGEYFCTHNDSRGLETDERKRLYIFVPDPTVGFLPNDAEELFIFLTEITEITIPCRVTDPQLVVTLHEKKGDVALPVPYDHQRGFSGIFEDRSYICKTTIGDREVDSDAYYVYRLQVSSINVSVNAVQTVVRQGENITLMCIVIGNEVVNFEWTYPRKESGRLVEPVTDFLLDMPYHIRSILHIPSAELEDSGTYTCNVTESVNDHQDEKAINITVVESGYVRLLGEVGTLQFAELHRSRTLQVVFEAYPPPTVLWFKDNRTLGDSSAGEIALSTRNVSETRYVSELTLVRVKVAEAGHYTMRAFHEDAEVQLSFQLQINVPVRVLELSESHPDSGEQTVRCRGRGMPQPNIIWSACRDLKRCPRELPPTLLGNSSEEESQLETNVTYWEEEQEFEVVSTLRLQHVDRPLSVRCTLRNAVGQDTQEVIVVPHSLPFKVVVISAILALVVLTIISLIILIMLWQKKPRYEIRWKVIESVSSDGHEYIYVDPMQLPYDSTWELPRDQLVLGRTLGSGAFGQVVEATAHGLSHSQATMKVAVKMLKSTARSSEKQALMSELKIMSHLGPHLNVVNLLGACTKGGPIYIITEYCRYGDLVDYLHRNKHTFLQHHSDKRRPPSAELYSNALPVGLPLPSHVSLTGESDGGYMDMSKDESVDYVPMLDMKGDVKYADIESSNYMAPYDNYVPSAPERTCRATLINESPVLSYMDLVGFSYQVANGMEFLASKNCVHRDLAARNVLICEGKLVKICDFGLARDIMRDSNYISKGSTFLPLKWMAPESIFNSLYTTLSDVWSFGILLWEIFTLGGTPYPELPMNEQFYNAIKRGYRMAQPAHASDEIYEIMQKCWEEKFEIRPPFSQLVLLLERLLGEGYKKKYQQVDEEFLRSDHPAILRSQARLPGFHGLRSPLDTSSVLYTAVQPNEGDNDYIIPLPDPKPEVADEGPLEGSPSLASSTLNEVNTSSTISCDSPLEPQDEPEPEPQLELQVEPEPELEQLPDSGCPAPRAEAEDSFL", "test": "Inhibition of PDGFRbeta"}, "[8]": {"system": "BaF3", "test": "Antiproliferative activity against human BaF3 cells expressing FLT3", "settings": "Mus musculus"}},
  "data": [
    {"smiles": "CC(C)Oc1ccc(NC(=O)N2CCN(c3ncnc(N)c3/C=N/OCCN3CCOCC3)CC2)cc1", "values": [
      {"measurement": "IC50", "setting": "[1]", "result": 177, "unit": "nM"}
    ]},
    {"smiles": "CO/N=C/c1c(N)ncnc1N1CCN(C(=O)Nc2ccc(OC3CCCC3)nc2)CC1", "values": [
      {"measurement": "IC50", "setting": "[1]", "result": 112, "unit": "nM"}
    ]},
    {"smiles": "Nc1ncnc(N2CCN(C(=O)Nc3ccc(N4CCCC4)cc3)CC2)c1/C=N/OCCN1CCOCC1", "values": [
      {"measurement": "IC50", "setting": "[1]", "result": 362, "unit": "nM"}
    ]},
    {"smiles": "CC(C)Oc1ccc(NC(=O)N2CCN(c3ncnc(N)c3/C=N/OCCNS(C)(=O)=O)CC2)cc1", "values": [
      {"measurement": "IC50", "setting": "[1]", "result": 415, "unit": "nM"}
    ]},
    {"smiles": "CO/N=C/c1c(N)ncnc1N1CCN(C(=O)Nc2ccc(N3CCOCC3)cc2)CC1", "values": [
      {"measurement": "IC50", "setting": "[1]", "result": 515, "unit": "nM"},
      {"measurement": "Activity", "setting": "[2]", "result": "<50", "unit": "%"}
    ]},
    {"smiles": "CC(C)Oc1ccc(NC(=O)N2CCN(c3ncnc(N)c3/C=N/OCC(=O)N3CCOCC3)CC2)cc1", "values": [
      {"measurement": "IC50", "setting": "[1]", "result": 268, "unit": "nM"}
    ]},
    {"smiles": "Nc1ncnc(N2CCN(C(=O)Nc3ccc(N4CCCC4)cc3)CC2)c1/C=N/OCC(=O)N1CCOCC1", "values": [
      {"measurement": "IC50", "setting": "[1]", "result": 458, "unit": "nM"}
    ]},
    {"smiles": "CCO/N=C/c1c(N)ncnc1N1CCN(C(=O)Nc2ccc(N3CCCCC3)cc2)CC1", "values": [
      {"measurement": "IC50", "setting": "[1]", "result": 58, "unit": "nM"}
    ]},
    {"smiles": "CCO/N=C/c1c(N)ncnc1N1CCN(C(=O)Nc2ccc(OC3CCC3)nc2)CC1", "values": [
      {"measurement": "IC50", "setting": "[1]", "result": 65, "unit": "nM"}
    ]},
    {"smiles": "CO/N=C/c1c(N)ncnc1N1CCN(C(=O)Nc2ccc(OC(C)C)cc2)CC1", "values": [
      {"measurement": "IC50", "setting": "[3]", "result": 1280, "unit": "nM"},
      {"measurement": "IC50", "setting": "[1]", "result": 79, "unit": "nM"},
      {"measurement": "inhibition", "setting": "[4]", "result": 31, "unit": "%"},
      {"measurement": "IC50", "setting": "[5]", "result": 10.5, "unit": "nM"},
      {"measurement": "inhibition", "setting": "[6]", "result": 34, "unit": "%"},
      {"measurement": "IC50", "setting": "[7]", "result": 10700, "unit": "nM"}
    ]},
    {"smiles": "CO/N=C/c1c(N)ncnc1N1CCN(C(=O)Nc2ccc(Cl)cc2)CC1", "values": [
      {"measurement": "IC50", "setting": "[1]", "result": "> 1000", "unit": "nM"},
      {"measurement": "Activity", "setting": "[2]", "result": "<50", "unit": "%"}
    ]},
    {"smiles": "CS(=O)(=O)NCCO/N=C/c1c(N)ncnc1N1CCN(C(=O)Nc2ccc(N3CCCC3)cc2)CC1", "values": [
      {"measurement": "IC50", "setting": "[1]", "result": 554, "unit": "nM"}
    ]},
    {"smiles": "CCO/N=C/c1c(N)ncnc1N1CCN(C(=O)Nc2ccc(OC(C)C)cc2)CC1", "values": [
      {"measurement": "IC50", "setting": "[1]", "result": 77, "unit": "nM"}
    ]},
    {"smiles": "CO/N=C/c1c(N)ncnc1N1CCN(C(=O)Nc2ccc(N(C)C)cc2)CC1", "values": [
      {"measurement": "IC50", "setting": "[1]", "result": 472, "unit": "nM"}
    ]},
    {"smiles": "CO/N=C/c1c(N)ncnc1N1CCN(C(=O)Nc2ccc(OC3CCC3)nc2)CC1", "values": [
      {"measurement": "IC50", "setting": "[1]", "result": 111, "unit": "nM"}
    ]},
    {"smiles": "CC(C)Oc1ccc(NC(=O)N2CCN(c3ncnc(N)c3/C=N/OCCCO)CC2)cc1", "values": [
      {"measurement": "IC50", "setting": "[1]", "result": 283, "unit": "nM"}
    ]},
    {"smiles": "CO/N=C/c1c(N)ncnc1N1CCN(C(=O)Nc2ccc(N3CCCCC3)cc2)CC1", "values": [
      {"measurement": "IC50", "setting": "[1]", "result": 89, "unit": "nM"},
      {"measurement": "IC50", "setting": "[8]", "result": 153, "unit": "nM"}
    ]},
    {"smiles": "CO/N=C/c1c(N)ncnc1N1CCN(C(=O)Nc2ccc(N3CCCC3)cc2)CC1", "values": [
      {"measurement": "IC50", "setting": "[1]", "result": 99, "unit": "nM"}
    ]},
    {"smiles": "CO/N=C/c1c(N)ncnc1N1CCN(C(=O)Nc2ccc(C(C)C)cc2)CC1", "values": [
      {"measurement": "IC50", "setting": "[1]", "result": 78, "unit": "nM"},
      {"measurement": "IC50", "setting": "[8]", "result": 8, "unit": "nM"}
    ]},
    {"smiles": "CO/N=C/c1c(N)ncnc1N1CCN(C(=O)Nc2ccc(C3CCCCC3)cc2)CC1", "values": [
      {"measurement": "IC50", "setting": "[1]", "result": 52, "unit": "nM"}
    ]},
    {"smiles": "CO/N=C/c1c(N)ncnc1N1CCN(C(=O)Nc2ccc(Oc3ccccc3)cc2)CC1", "values": [
      {"measurement": "IC50", "setting": "[1]", "result": 86, "unit": "nM"}
    ]}
  ]
}
